# Experiments:
# [1] = tested on: Staphylococcus epidermidis; assay: Antibacterial activity against Staphylococcus epidermidis ATCC 14990 after 18 hrs; format: functional; settings: ATCC 14990, 18 h
# Procedure, shortened: (§1)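 Broth microdilution in Nutrient Broth No. 2; stocks in ethanol diluted to 0.01–128 µg/ml (triclosan) or 0.25–256 µg/ml (glycosides). Overnight 37 °C NB2 cultures diluted 1 in 10^4 in saline and added to the dilutions. Incubation at 37 °C with agitation, OD read every 15 min; MIC is the lowest concentration preventing any OD rise after 18 h.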
# [2] = Antibacterial activity against Salmonella enterica subspecies enterica serotype Dublin OCC 627 after 18 hrs; format: functional, Salmonella enterica subsp. enterica serovar Dublin; settings: OCC 627, 18 h; procedure, shortened: as §1
# Klebsiella aerogenes [3] = assay: Antibacterial activity against Klebsiella aerogenes NCTC 8167 after 18 hrs; format: functional; settings: NCTC 8167, 18 h; procedure, shortened: as §1
# Escherichia coli [4] = assay: Antibacterial activity against Escherichia coli ATCC 35218 after 18 hrs; format: functional; settings: ATCC 35218, 18 h; procedure, shortened: as §1
# Staphylococcus aureus [5] = assay: Antibacterial activity against Staphylococcus aureus ATCC 6538P after 18 hrs; format: functional; procedure, shortened: as §1
# Cronobacter sakazakii = assay: Antibacterial activity against Cronobacter sakazakii 29544 after 18 hrs; format: functional; settings: Cronobacter sakazakii, 29544, 18 h; procedure, shortened: as §1
# Staphylococcus aureus [6] = assay: Antibacterial activity against Staphylococcus aureus OCC 106 after 18 hrs; format: functional; settings: OCC 106, 18 h; procedure, shortened: as §1
# Hafnia alvei = assay: Antibacterial activity against Hafnia alvei 13337 after 18 hrs; format: functional; settings: Hafnia alvei, 13337, 18 h; procedure, shortened: as §1
# [7] = Antibacterial activity against Salmonella enterica subspecies enterica serotype Nottingham NCTC 7832 after 18 hrs; format: functional, Salmonella enterica subsp. enterica serovar Nottingham; settings: NCTC 7832, 18 h; procedure, shortened: as §1
# [8] = tested on: Staphylococcus haemolyticus; assay: Antibacterial activity against Staphylococcus haemolyticus OCC 2223 after 18 hrs; format: functional; settings: OCC 2223, 18 h
# Procedure, shortened: (§2)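 Broth microdilution in Nutrient Broth No. 2. Ethanol stocks were diluted in broth to 0.01–128 µg/ml for triclosan and 0.25–256 µg/ml for glycosides. Overnight 37°C NB2 cultures were diluted 1 in 10^4 in saline and added to the wells. Plates were incubated at 37°C with OD read every 15 min after agitation. MIC was the lowest concentration giving no OD increase at 18 h.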
# Klebsiella aerogenes [9] = assay: Antibacterial activity against Enterobacter aerogenes ATCC 13048 after 18 hrs; format: functional; settings: ATCC 13048, 18 h; procedure, shortened: as §1
# Enterococcus faecalis [10] = assay: Antibacterial activity against Enterococcus faecalis ATCC 33186 after 18 hrs; format: functional; settings: ATCC 33186, 18 h; procedure, shortened: as §1
# Streptococcus pneumoniae = assay: Antibacterial activity against Streptococcus pneumoniae ATCC 49619 after 18 hrs; format: functional; settings: ATCC 49619, 18 h; procedure, shortened: as §2
# Staphylococcus aureus [11] = assay: Antibacterial activity against Staphylococcus aureus OCC 104 after 18 hrs; format: functional; settings: OCC 104, 18 h; procedure, shortened: as §1
# Escherichia coli [12] = assay: Antibacterial activity against Escherichia coli ATCC 25922 after 18 hrs; format: functional; settings: ATCC 25922, 18 h; procedure, shortened: as §1
# Staphylococcus aureus [13] = assay: Antibacterial activity against Staphylococcus aureus NCTC 13758 after 18 hrs; format: functional; settings: NCTC 13758, 18 h; procedure, shortened: as §1
# Klebsiella pneumoniae = assay: Antibacterial activity against Klebsiella pneumoniae ATCC 10031 after 18 hrs; format: functional; settings: ATCC 10031, 18 h; procedure, shortened: as §1
# Staphylococcus aureus [14] = assay: Antibacterial activity against Staphylococcus aureus ATCC 6538 after 18 hrs; format: functional; settings: ATCC 6538, 18 h; procedure, shortened: as §1
# Enterococcus faecalis [15] = assay: Antibacterial activity against Enterococcus faecalis ATCC 29212 after 18 hrs; format: functional; settings: ATCC 29212, 18 h; procedure, shortened: as §1
# [16] = Antibacterial activity against Salmonella enterica subspecies enterica serotype Poona NCTC 4840 after 18 hrs; format: functional, Salmonella enterica subsp. enterica serovar Poona; settings: NCTC 4840, 18 h; procedure, shortened: as §1
# [17] = tested on: Staphylococcus epidermidis; assay: Antibacterial activity against Staphylococcus epidermidis 155 after 18 hrs; format: functional; settings: Staphylococcus epidermidis, 155, 18 h; procedure, shortened: as §1
# Bacillus cereus = assay: Antibacterial activity against Bacillus cereus ATCC 14579 after 18 hrs; format: functional; settings: ATCC 14579, 18 h; procedure, shortened: as §1
# Escherichia hermannii = assay: Antibacterial activity against Escherichia hermannii 33650 after 18 hrs; format: functional; settings: Atlantibacter hermannii, 33650, 18 h; procedure, shortened: as §1
# Bacillus subtilis = assay: Antibacterial activity against Bacillus subtilis NCTC 10073 after 18 hrs; format: functional; settings: NCTC 10073, 18 h; procedure, shortened: as §1
# [18] = Antibacterial activity against Salmonella enterica subspecies enterica serotype Infantis OCC 2133 after 18 hrs; format: functional, Salmonella enterica subsp. enterica serovar Infantis; settings: OCC 2133, 18 h; procedure, shortened: as §1
# Staphylococcus aureus [19] = assay: Antibacterial activity against Staphylococcus aureus ATCC 25923 after 18 hrs; format: functional; settings: ATCC 25923, 18 h; procedure, shortened: as §1
# [20] = Antibacterial activity against Salmonella enterica subspecies enterica serotype Arizonae OCC 706 after 18 hrs; format: functional, Salmonella enterica subsp. enterica serovar Arizonae; settings: OCC 706, 18 h; procedure, shortened: as §1
# Aeromonas hydrophila = assay: Antibacterial activity against Aeromonas hydrophila OCC 778 after 18 hrs; format: functional; settings: OCC 778, 18 h; procedure, shortened: as §1
# Serratia marcescens = assay: Antibacterial activity against Serratia marcescens OCC 217 after 18 hrs; format: functional; settings: OCC 217, 18 h; procedure, shortened: as §1
compound,measurement,setting,value
OC[C@H]1O[C@@H](Oc2cc(Cl)ccc2Oc2ccc(Cl)cc2Cl)[C@H](O)[C@@H](O)[C@H]1O,MIC,[1],0.5 µg/mL
same,MIC,[2],2 to 16 µg/mL
same,MIC,Klebsiella aerogenes [3],4 µg/mL
same,MIC,Escherichia coli [4],0.5 to 32 µg/mL
same,MIC,Staphylococcus aureus [5],0.5 µg/mL
same,MIC,Cronobacter sakazakii,8 µg/mL
same,MIC,Staphylococcus aureus [6],0.5 µg/mL
same,MIC,Hafnia alvei,0.5 µg/mL
same,MIC,[7],2 to 16 µg/mL
same,MIC,[8],0.5 µg/mL
same,MIC,Klebsiella aerogenes [9],8 µg/mL
same,MIC,Enterococcus faecalis [10],128 µg/mL
same,MIC,Streptococcus pneumoniae,128 µg/mL
same,MIC,Staphylococcus aureus [11],0.5 µg/mL
same,MIC,Escherichia coli [12],0.5 to 32 µg/mL
same,MIC,Staphylococcus aureus [13],0.5 µg/mL
same,MIC,Klebsiella pneumoniae,0.5 µg/mL
same,MIC,Staphylococcus aureus [14],0.5 µg/mL
same,MIC,Enterococcus faecalis [15],128 µg/mL
same,MIC,[16],2 to 16 µg/mL
same,MIC,[17],0.5 µg/mL
same,MIC,Bacillus cereus,256 µg/mL
same,MIC,Escherichia hermannii,2 µg/mL
same,MIC,Bacillus subtilis,32 µg/mL
same,MIC,[18],2 to 16 µg/mL
same,MIC,Staphylococcus aureus [19],0.5 µg/mL
same,MIC,[20],2 to 16 µg/mL
same,MIC,Aeromonas hydrophila,256 µg/mL
same,MIC,Serratia marcescens,> 256 µg/mL

# From ChEMBL document CHEMBL4325893, “Synthesis and antibacterial profiles of targeted triclosan derivatives” (2019)
